The target in data set [1] is T1, Peroxisome proliferator-activated receptor delta (Homo sapiens) (UniProt Q03181).
T1 sequence (whole entry): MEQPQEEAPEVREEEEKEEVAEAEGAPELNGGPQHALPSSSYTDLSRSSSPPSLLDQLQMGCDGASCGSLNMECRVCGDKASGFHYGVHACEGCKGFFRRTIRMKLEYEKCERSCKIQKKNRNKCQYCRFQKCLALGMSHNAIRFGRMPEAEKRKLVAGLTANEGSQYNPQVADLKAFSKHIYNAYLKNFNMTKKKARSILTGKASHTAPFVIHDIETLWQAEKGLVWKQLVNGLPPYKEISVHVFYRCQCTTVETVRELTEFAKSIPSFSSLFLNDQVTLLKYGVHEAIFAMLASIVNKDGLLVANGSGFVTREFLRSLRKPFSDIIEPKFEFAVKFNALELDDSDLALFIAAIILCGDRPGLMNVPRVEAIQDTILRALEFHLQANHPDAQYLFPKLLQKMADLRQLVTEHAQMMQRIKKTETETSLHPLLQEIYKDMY

Data set [2] is described as follows: Metabolic stability in C57BL/6 mouse liver microsomes assessed as half life. It counts as ADME, Microsome. Particulars: time 2 min.
Data set [3] deals with T2, Peroxisome proliferator-activated receptor alpha (Mus musculus) (UniProt P23204).
T2 sequence (whole entry): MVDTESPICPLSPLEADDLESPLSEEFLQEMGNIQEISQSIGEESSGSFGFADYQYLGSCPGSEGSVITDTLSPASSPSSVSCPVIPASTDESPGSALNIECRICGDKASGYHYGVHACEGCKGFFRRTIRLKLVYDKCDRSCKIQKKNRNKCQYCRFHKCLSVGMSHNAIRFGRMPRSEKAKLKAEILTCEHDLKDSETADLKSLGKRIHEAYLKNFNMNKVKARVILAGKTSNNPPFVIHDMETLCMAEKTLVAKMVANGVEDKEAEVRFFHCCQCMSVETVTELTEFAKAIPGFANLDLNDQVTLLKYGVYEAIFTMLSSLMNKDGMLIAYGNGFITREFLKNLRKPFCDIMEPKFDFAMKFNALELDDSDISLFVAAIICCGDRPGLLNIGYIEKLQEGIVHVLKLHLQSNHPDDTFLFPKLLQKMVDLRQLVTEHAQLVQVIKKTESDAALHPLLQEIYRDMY
The experiment in a line: Agonist activity at human PPARalpha in mouse hepatocytes assessed as induction of Pdk4 mRNA expression at 50 uM incubated for 16 hrs by quantitative real-time PCR analysis. The class given is cell-based. Particulars: Hepatocyte, filed as agonist. The procedure, abridged: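 Collagenase-perfused mouse primary hepatocytes from WT mice, plated 2 h in attachment medium, overnight in M199 with 5% charcoal-stripped FBS and 1 nM insulin. Treated next day in serum-free M199 with 50 μM compound for 16 h. RNA qPCR (SYBR Green), comparative Ct method.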

Data set [4] concerns the target T3, Peroxisome proliferator-activated receptor gamma (Mus musculus) (UniProt P37238).
T3 sequence (whole entry): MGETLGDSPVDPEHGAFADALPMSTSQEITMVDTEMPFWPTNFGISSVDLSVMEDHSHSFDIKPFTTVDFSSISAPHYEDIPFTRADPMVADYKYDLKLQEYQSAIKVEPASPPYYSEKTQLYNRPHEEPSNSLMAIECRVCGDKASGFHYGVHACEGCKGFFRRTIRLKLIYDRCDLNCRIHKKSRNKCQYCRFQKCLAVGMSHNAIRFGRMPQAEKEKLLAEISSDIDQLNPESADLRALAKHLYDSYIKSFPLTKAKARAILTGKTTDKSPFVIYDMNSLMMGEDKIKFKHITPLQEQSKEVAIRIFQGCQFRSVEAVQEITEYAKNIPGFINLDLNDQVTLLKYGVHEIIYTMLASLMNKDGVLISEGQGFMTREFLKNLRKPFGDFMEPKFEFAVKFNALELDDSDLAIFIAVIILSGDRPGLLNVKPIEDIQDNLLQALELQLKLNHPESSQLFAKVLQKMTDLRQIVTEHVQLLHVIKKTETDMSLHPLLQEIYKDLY
The experiment in a line: Agonist activity at human PPARgamma in mouse 3T3-L1 cells assessed as induction of adipogenic differentiation at 25 uM measured after 11 days by Oil Red O staining analysis. It counts as cell-based. Particulars: filed as agonist, time 11.0 day. In short, it runs like this:
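3T3-L1 cells differentiated for 11 days (IBMX/dexamethasone/insulin induction, then insulin, then maintenance medium) with 25 μM compound or 10 μM rosiglitazone from day 0. Cells formalin-fixed and stained with 0.6% Oil Red O. Lipid quantified spectrophotometrically after dye extraction.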

Data set [5] can be described thus: Metabolic stability in C57BL/6 mouse liver microsomes assessed as parent compound remaining incubated for 120 mins. The class given is ADME, Microsome. Particulars: read-out: Stability.
Data set [6] concerns the target T4, Peroxisome proliferator-activated receptor gamma (Homo sapiens) (UniProt P37231).
T4 sequence (whole entry): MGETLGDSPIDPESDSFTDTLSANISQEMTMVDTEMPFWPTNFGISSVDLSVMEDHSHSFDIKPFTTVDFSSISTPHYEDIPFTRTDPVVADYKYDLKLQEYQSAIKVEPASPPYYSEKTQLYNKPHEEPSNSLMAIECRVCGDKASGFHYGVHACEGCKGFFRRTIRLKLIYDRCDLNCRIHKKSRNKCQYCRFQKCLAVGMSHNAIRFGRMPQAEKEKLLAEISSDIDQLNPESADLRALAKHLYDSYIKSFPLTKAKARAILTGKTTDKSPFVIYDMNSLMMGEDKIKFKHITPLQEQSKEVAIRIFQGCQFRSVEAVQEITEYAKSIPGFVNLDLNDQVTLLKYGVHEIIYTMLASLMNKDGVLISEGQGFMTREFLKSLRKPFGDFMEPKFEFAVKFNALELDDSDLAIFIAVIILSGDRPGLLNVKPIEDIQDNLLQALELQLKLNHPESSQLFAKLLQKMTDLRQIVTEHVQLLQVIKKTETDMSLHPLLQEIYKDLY
The experiment in a line: Stabilization of human PPARgamma LBD assessed as change in melting temperature at 50 uM by thermal shift assay.

Data set [7] deals with T1, Peroxisome proliferator-activated receptor delta (Homo sapiens). The experiment in a line: Stabilization of human PPARdelta LBD assessed as change in melting temperature at 50 uM by thermal shift assay.

Activity calls are given as the source filed them. The calls are words filed in the database; no cut-off is given here.

The values below come from ChEMBL document CHEMBL5154715, “Phenolic Lipids Derived from Cashew Nut Shell Liquid to Treat Metabolic Diseases” (J Med Chem, 2022).
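Wherever EC50 is given: reporter gene assay with luciferase read-out normalized to beta-galactosidase, measuring agonist activation of PPARδ expressed in HEK293 cells.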

Regarding `CCCCCCCCCCCCCCCc1cccc(OC(C)=O)c1C(=O)O`, the EC50 in data set [1] (HEK293) was more than 50 µM. The half-life in data set [2] worked out at 0.0333 h. In addition, the result in data set [3] and in data set [4] was Active. Further, in data set [5], the remaining at 2 h is 0%. The values for the ΔTm in data set [6] and in data set [7] were 4.4 °C and 12 °C, respectively.

Take `CCCCCCCCCCCCCCCc1cccc(OC(C)(C)C(=O)O)c1`: the EC50 in data set [1] (HEK293, filed as agonist) amounted to 33 µM. Moreover, the half-life in data set [2] was 6 h. In addition, the result in data set [3] and in data set [4] was Active. For the same compound, the remaining at 2 h in data set [5] was 79%. Further, the values for the ΔTm in data set [6] and in data set [7] were 6.3 °C and 11.3 °C, respectively.

For `CCCCCC/C=C\CCCCCCCc1cccc(OC(C)(C)C(=O)O)c1`, the EC50 in data set [1] (HEK293, filed as agonist) stood at 21 µM. In addition, the half-life in data set [2] was 13.9 h. Also, the outcome in data set [3] and in data set [4] was Active. Moreover, in data set [5], the remaining at 2 h was determined as 90%. The results for the ΔTm in data set [6] and in data set [7] were 5.6 °C and 6.8 °C, respectively.
